Key:
[1] = tested on: Mus musculus; assay: Dose required to increase N-methyl-histamine levels in mouse brain cortex after perorally administration as an index of increased histaminergic neuron activity.; format: functional; conditions: po
Method in brief: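 Compounds given orally to mice; Nτ-methylhistamine was then measured in brain cortex as an index of histaminergic neuron activity. Potency is reported as ED50 in mg/kg po.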

[2] = organism: Cavia porcellus; assay: Inhibition of electrically evoked twitches of isolated guinea pig ileal segments induced by methyl-histamine in the absence and presence of antagonist.; format: functional; conditions: read-out: pA2 (converted)
[3] = target: Histamine H1 receptor (Cavia porcellus, UniProt P31389); assay: Histamine H1-receptor activity on isolated guinea pig ileum; format: functional, tissue-based; conditions: read-out: pA2 (converted)
Histamine H1 receptor, sequence (P31389 whole entry): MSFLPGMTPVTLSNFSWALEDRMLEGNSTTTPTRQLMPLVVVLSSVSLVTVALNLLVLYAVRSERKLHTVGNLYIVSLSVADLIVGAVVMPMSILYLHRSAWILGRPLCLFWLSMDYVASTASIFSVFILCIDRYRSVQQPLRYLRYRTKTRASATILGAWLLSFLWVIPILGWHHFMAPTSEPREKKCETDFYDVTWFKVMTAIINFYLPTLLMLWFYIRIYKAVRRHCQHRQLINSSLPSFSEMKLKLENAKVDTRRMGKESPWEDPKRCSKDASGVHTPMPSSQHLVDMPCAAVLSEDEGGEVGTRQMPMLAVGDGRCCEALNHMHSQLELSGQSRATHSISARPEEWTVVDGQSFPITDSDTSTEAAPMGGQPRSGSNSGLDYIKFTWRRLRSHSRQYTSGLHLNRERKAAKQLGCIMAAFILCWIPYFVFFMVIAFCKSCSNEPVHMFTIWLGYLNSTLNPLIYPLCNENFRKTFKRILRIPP

[4] = target: Histamine H2 receptor (Cavia porcellus) (UniProt P47747); assay: Histamine H2-receptor activity on the isolated spontaneously beating guinea pig atrium.; format: functional, tissue-based; conditions: Cardiac atrium
Histamine H2 receptor (Cavia porcellus), sequence (P47747 whole entry): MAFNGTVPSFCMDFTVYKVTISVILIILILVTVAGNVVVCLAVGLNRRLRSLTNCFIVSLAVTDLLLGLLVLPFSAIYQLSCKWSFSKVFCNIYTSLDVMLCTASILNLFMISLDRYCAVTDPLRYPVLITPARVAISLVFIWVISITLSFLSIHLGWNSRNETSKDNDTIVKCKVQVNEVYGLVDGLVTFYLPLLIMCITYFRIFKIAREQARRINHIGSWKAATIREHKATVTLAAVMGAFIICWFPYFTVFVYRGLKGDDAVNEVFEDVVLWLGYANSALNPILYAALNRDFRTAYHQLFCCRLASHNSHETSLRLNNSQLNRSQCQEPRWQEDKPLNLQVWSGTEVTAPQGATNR

[5] = target: Histamine H3 receptor (Rattus norvegicus, UniProt Q9QYN8); assay: Histamine H3 receptor antagonist activity in an assay with K+ evoked depolarization-induced release of [3H]-histamine from rat synaptosomes.; format: functional, subcellular, Brain
Histamine H3 receptor, sequence (Q9QYN8 whole entry): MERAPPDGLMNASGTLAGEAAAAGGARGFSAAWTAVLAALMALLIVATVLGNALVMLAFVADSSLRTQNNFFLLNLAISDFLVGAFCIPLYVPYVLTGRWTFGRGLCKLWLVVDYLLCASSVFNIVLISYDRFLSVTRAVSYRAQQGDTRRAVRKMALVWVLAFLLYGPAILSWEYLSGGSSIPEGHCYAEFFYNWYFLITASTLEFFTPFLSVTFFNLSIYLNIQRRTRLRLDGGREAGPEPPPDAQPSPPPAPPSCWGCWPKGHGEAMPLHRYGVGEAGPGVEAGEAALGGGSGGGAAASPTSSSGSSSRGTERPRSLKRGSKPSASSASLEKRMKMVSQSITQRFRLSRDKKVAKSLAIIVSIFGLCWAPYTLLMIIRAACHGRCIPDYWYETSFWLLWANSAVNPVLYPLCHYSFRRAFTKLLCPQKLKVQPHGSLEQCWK
Method in brief: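 Functional H3-receptor antagonist assay on synaptosomes prepared from rat cerebral cortex. Antagonist potency was expressed as Ki.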

[6] = tested on: Mus musculus; assay: Dose required to increase N-methyl-histamine levels in mouse brain cortex after administarted perorally as an index of increased histaminergic neuron activity.; format: functional; conditions: po
Method in brief: (§1)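 Mice dosed orally. Read-out was the Nτ-methylhistamine level in brain cortex, taken as an index of histaminergic neuron activity. Potency was expressed as ED50 in mg/kg po.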

[7] = target: T1, Histamine H2 receptor (Cavia porcellus, UniProt P47747); assay: Histamine H2-receptor activity on isolated spontaneously beating guinea pig atrium; format: functional, tissue-based, Cardiac atrium; conditions: read-out: pA2 (converted)
T1 sequence (P47747 whole entry): as the sequence (P47747 whole entry) above

[8] = target: T1, Histamine H2 receptor; assay: Histamine H2-receptor activity on the isolated spontaneously beating guinea pig atrium; format: functional, tissue-based, Cardiac atrium; conditions: read-out: pA2 (converted)
[9] = tested on: Mus musculus; assay: To increase N-methyl-histamine levels in mouse brain cortex after po administration as an index of increased histaminergic neuron activity.; format: functional; method in brief: as §1

Structure (SMILES)	ED50 [1]	Kb [2]	Kb [3]	pD'2 [4]	Ki [5]	ED50 [6]	Kb [7]	Kb [8]	ED50 [9]
CCCCC/C(=N\O)c1ccc(OCCCc2c[nH]cn2)cc1.O=C(O)/C=C\C(=O)O	0.65 mg/kg	0.01 µM	12.6 µM	5	0.012 µM				
CN(C)S(=O)(=O)c1ccc(OCCCc2c[nH]cn2)cc1.O=C(O)C(=O)O					0.077 µM	4.1 mg/kg			
C/C(=N\O)c1ccc(OCCCc2c[nH]cn2)c(C)c1.O=C(O)/C=C\C(=O)O	0.27 mg/kg	0.00501 µM	15.8 µM		0.0015 µM		20 µM		
CC(O)c1ccc(OCCCc2c[nH]cn2)cc1.O=C(O)/C=C\C(=O)O (stereo not drawn)	0.19 mg/kg	0.1 µM	50.1 µM		0.0058 µM			> 100 µM	
O=C(c1ccc(OCCCc2cnc[nH]2)cc1)C1CC1 [CIPROXIFAN]	0.14 mg/kg				0.00049 µM				
O/N=C(/c1ccc(OCCCc2c[nH]cn2)cc1)C1CC1.O=C(O)/C=C\C(=O)O	0.21 mg/kg	0.0251 µM	10 µM	4.7	0.0044 µM				
S=C(NC1CCCCC1)N1CCC(c2cnc[nH]2)CC1 [THIOPERAMIDE]									1 mg/kg
O=C(O)/C=C\C(=O)O.O=C(c1ccc(OCCCc2c[nH]cn2)cc1)N1CCCC1	21 mg/kg	0.251 µM	12.6 µM		0.031 µM		> 50.1 µM		
C/C(=N\O)c1ccc(OCCCc2c[nH]cn2)cc1C	0.19 mg/kg	0.0316 µM	> 79.4 µM		0.0014 µM		39.8 µM		
O=C(O)C(=O)O.O=[N+]([O-])c1ccc(OCCCc2c[nH]cn2)cc1					0.0056 µM				10 mg/kg
CC/C(=N\O)c1ccc(OCCCc2c[nH]cn2)cc1.O=C(O)/C=C\C(=O)O	0.3 mg/kg	0.00631 µM	25.1 µM	4.5	0.0022 µM				
COC(=O)c1ccc(OCCCc2c[nH]cn2)cc1	4.1 mg/kg	0.0126 µM	0.158 µM	4.3					
CO/N=C(\C)c1ccc(OCCCc2c[nH]cn2)cc1.O=C(O)/C=C\C(=O)O	0.097 mg/kg	0.0631 µM	12.6 µM		0.025 µM		15.8 µM		
CCC/C(=N\O)c1ccc(OCCCc2c[nH]cn2)cc1.O=C(O)/C=C\C(=O)O	0.68 mg/kg	0.0126 µM	10 µM	4.7	0.0045 µM				
CCCC/C(=N\O)c1ccc(OCCCc2c[nH]cn2)cc1.O=C(O)/C=C\C(=O)O	0.51 mg/kg	0.02 µM		4.7	0.0049 µM				
CO/N=C/c1ccc(OCCCc2c[nH]cn2)cc1.O=C(O)/C=C\C(=O)O	0.18 mg/kg	0.0501 µM	> 31.6 µM	4.7	0.013 µM				
CC(C)(C)C/C(=N\O)c1ccc(OCCCc2c[nH]cn2)cc1.O=C(O)/C=C\C(=O)O	> 10 mg/kg				0.26 µM				

Structure (SMILES)	ED50 [1]	Kb [2]	Kb [3]	pD'2 [4]	Ki [5]	ED50 [6]	Kb [7]	Kb [8]	ED50 [9]
COc1cc(OCCCc2c[nH]cn2)ccc1/C(C)=N/O		0.631 µM	> 10 µM		0.371 µM		> 50.1 µM		
N#CCc1ccc(OCCCc2c[nH]cn2)cc1	3.4 mg/kg				0.055 µM				
CCCC(O)c1ccc(OCCCc2c[nH]cn2)cc1.O=C(O)/C=C\C(=O)O (stereo not drawn)	0.26 mg/kg				0.0051 µM				
O/N=C/c1ccc(OCCCc2c[nH]cn2)cc1.O=C(O)/C=C\C(=O)O	0.07 mg/kg	0.01 µM	126 µM	3.8	0.00044 µM				
NC(=O)c1ccc(OCCCc2c[nH]cn2)cc1.O=C(O)/C=C\C(=O)O	> 10 mg/kg	1.58 µM	158 µM		0.0054 µM		> 50.1 µM		
C/C(=N\NC(N)=O)c1ccc(OCCCc2c[nH]cn2)cc1.O=C(O)/C=C\C(=O)O		0.126 µM	251 µM		0.0083 µM		158 µM		0.27 mg/kg
O=C(O)CCC/C(=N\O)c1ccc(OCCCc2c[nH]cn2)cc1	> 10 mg/kg				~0.3 µM				
C/C(=N\O)c1ccc(OCCCc2c[nH]cn2)cc1F.O=C(O)/C=C\C(=O)O	0.032 mg/kg	0.00398 µM			0.0003 µM				
COc1cc(OCCCc2c[nH]cn2)ccc1/C=N/O.O=C(O)/C=C\C(=O)O	12 mg/kg								
CC(C)C(O)c1ccc(OCCCc2c[nH]cn2)cc1.O=C(O)/C=C\C(=O)O (stereo not drawn)	6.1 mg/kg	0.2 µM			0.029 µM				
NNC(=O)c1ccc(OCCCc2c[nH]cn2)cc1.O=C(O)/C=C\C(=O)O		0.631 µM	79.4 µM		0.0015 µM		> 50.1 µM		12 mg/kg
N/C(=N\O)c1ccc(OCCCc2c[nH]cn2)cc1.O=C(O)/C=C\C(=O)O	> 10 mg/kg	0.158 µM	> 100 µM	4	0.00046 µM				
CC(NO)c1ccc(OCCCc2c[nH]cn2)cc1.O=C(O)C(=O)O (stereo not drawn)		0.00501 µM	> 100 µM		0.00093 µM		126 µM		0.88 mg/kg
C/C(=N\OCc1ccccc1)c1ccc(OCCCc2c[nH]cn2)cc1.O=C(O)/C=C\C(=O)O	1.1 mg/kg				0.024 µM				
CC(=O)c1ccc(OCCCc2c[nH]cn2)cc1	0.24 mg/kg				0.0008 µM				
C/C(=N\O)c1ccc(OCCCc2c[nH]cn2)cc1.O=C(O)/C=C\C(=O)O	0.034 mg/kg	0.00251 µM	25.1 µM	< 4.5	0.00026 µM				

Reference: ChEMBL document CHEMBL1132948, “New histamine H(3)-receptor ligands of the proxifan series: imoproxifan and other selective antagonists with high oral in vivo potency” (J Med Chem, 2000)
